Measured values: ChEMBL document CHEMBL1121770, “Substituted imidazo[2,3-alpha]pyridine-2-carbamate anthelmintics” (1981)

Assays:
Type in all cases: functional
Mus musculus [1] = assay: Compound was administered at 250 p.p.m. in the diet of mice, for percent reduction of Nematospiroides dubius in mice
In short: (§1)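 Mouse infection test run by Baker's method, three mice per treated group. Worm counts are averaged per mouse, and percent reduction is derived from them. Reductions below 20% are recorded as 0.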

Mus musculus [2] = assay: Compound was administered at 62.5 p.p.m. in the diet of mice, for percent reduction of Nematospiroides dubius in mice; in short: as §1
Mus musculus [3] = assay: Compound was administered at 500 p.p.m. in the diet of mice, for percent reduction of Nematospiroides dubius in mice; in short: as §1
Mus musculus [4] = assay: Compound was administered at 125 p.p.m. in the diet of mice, for percent reduction of Nematospiroides dubius in mice; in short: as §1
Mus musculus [5] = assay: Compound was administered at 1000 p.p.m. in the diet of mice, for percent reduction of Nematospiroides dubius in mice; in short: as §1

With `COC(=O)Nc1cn2cc(Sc3ccccc3)ccc2n1` the Reduction (Mus musculus [1]) was 98%, the Reduction (Mus musculus [2]) was 0% and the Reduction (Mus musculus [3]) was 100%. It also gave a Reduction (Mus musculus [4]) of 38%.
Work on `COC(=O)Nc1cn2cc(C(Cl)=C(Cl)Cl)ccc2n1` yielded a Reduction (Mus musculus [2]) of 94% and a Reduction (Mus musculus [4]) of 94%.
`COC(=O)Nc1cn2ccccc2n1` showed a Reduction (Mus musculus [5]) of 54% and a Reduction (Mus musculus [3]) of 0%.
For `c1ccc2[nH]c(-c3cscn3)nc2c1` [THIABENDAZOLE], the Reduction (Mus musculus [5]) was 100%, the Reduction (Mus musculus [1]) was 26% and the Reduction (Mus musculus [3]) was 86%. For the same molecule, the Reduction (Mus musculus [4]) was 0%.
For `COC(=O)Nc1cn2cc(C(=O)c3ccccc3)ccc2n1`, the Reduction (Mus musculus [5]) was 0% and the Reduction (Mus musculus [3]) was 0%.
For `CC(C)OC(=O)Nc1ccc2[nH]c(-c3cscn3)nc2c1` [CAMBENDAZOLE], the Reduction (Mus musculus [1]) was 73%, the Reduction (Mus musculus [2]) was 0% and the Reduction (Mus musculus [3]) was 100%. For the same molecule, the Reduction (Mus musculus [4]) was 0%.
With `CCCSc1ccc2nc(NC(=O)OC)cn2c1` the Reduction (Mus musculus [1]) was 100%, the Reduction (Mus musculus [2]) was 0% and the Reduction (Mus musculus [4]) was 74%.
Molecule `CCCOc1ccc2nc(NC(=O)OC)cn2c1` has a Reduction (Mus musculus [1]) of 74%, a Reduction (Mus musculus [2]) of 0% and a Reduction (Mus musculus [4]) of 44%.
Work on `COC(=O)Nc1nc2cc(C(Cl)=C(Cl)Cl)ccc2[nH]1` yielded a Reduction (Mus musculus [1]) of 99%, a Reduction (Mus musculus [2]) of 57% and a Reduction (Mus musculus [4]) of 69%.
With `COC(=O)Nc1cn2cc([S+]([O-])c3ccccc3)ccc2n1` (centres undefined) the Reduction (Mus musculus [2]) was 35% and the Reduction (Mus musculus [4]) was 100%.
